Assay results: ChEMBL document CHEMBL1811866, “Design, synthesis, and biological evaluation of abiotic, non-lactone modulators of LuxR-type quorum sensing” (Bioorg Med Chem, 2011)

Assays:
Type in all cases: functional
[1] = tested on: Escherichia coli DH5[alpha]; test: Agonist activity at Escherichia coli DH5alpha (pJN105L + pSC11) LasR assessed as activation of quorum sensing at 10 uM relative to N-(3-oxo)-dodecanoyl HL
[2] = biological target: T1, Transcriptional activator protein LasR (Pseudomonas aeruginosa (strain ATCC 15692 / PAO1 / 1C / PRS 101 / LMG12228)) (UniProt P25084); test: Antagonist activity at Pseudomonas aeruginosa PAO1 MW1 (pUM15) LasR assessed as inhibition of N-(3-oxo)-dodecanoyl HL-induced quorum sensing activation at 10 uM relative to untreated control
T1 sequence (whole entry): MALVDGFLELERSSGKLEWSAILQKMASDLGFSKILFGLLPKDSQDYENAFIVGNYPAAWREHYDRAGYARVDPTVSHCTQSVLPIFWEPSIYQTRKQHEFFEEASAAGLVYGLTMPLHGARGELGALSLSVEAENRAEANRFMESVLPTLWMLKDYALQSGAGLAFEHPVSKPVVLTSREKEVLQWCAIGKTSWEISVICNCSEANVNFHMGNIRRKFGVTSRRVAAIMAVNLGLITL
How it was run: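 P. aeruginosa PAO1 MW1 colony grown overnight at 30 °C in LB with MOPS at pH 7 plus carbenicillin (300 µg/mL). Diluted 1:10 and shaken at 37 °C to OD 0.25–0.30. OdDHL added to the subculture at 1 μM final, then plated with test compound. Plates shaken at 37 °C for 8 h, then optical density and fluorescence read.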

[3] = biological target: T2, Transcriptional activator protein TraR (Agrobacterium tumefaciens) (UniProt P33905); test: Antagonist activity at Agrobacterium tumefaciens WCF (pCF372) TraR assessed as inhibition of OOHL-induced quorum sensing activation at 10 uM relative to untreated control
T2 sequence (whole entry): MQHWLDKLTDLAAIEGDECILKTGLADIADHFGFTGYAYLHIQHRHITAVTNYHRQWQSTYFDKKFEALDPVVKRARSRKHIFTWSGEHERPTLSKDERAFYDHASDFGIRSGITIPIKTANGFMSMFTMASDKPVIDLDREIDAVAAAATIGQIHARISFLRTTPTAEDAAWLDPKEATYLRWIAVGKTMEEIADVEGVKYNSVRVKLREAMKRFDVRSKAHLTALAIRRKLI

[4] = biological target: T2, Transcriptional activator protein TraR (Agrobacterium tumefaciens); test: Agonist activity at Agrobacterium tumefaciens WCF (pCF372) TraR assessed as activation of quorum sensing at 10 uM relative to OOHL
[5] = biological target: T1, Transcriptional activator protein LasR (Pseudomonas aeruginosa (strain ATCC 15692 / PAO1 / 1C / PRS 101 / LMG12228)); test: Agonist activity at Pseudomonas aeruginosa PAO1 MW1 (pUM15) LasR assessed as activation of quorum sensing at 10 uM relative to N-(3-oxo)-dodecanoyl HL
How it was run: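 P. aeruginosa PAO1 MW1 grown overnight at 30 °C in LB/MOPS pH 7 with carbenicillin (300 µg/mL). Subcultured 1:10 at 37 °C to OD 0.25–0.30 and plated with compound only, no native ligand. Incubated with shaking at 37 °C for 8 h. OD and fluorescence then read.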

[6] = biological target: T3, Transcriptional activator protein LuxR (Aliivibrio fischeri) (UniProt P12746); test: Agonist activity at Vibrio fischeri ESI 114 (delta-LuxI) LuxR assessed as activation of quorum sensing at 10 uM relative to OHHL
T3 sequence (whole entry): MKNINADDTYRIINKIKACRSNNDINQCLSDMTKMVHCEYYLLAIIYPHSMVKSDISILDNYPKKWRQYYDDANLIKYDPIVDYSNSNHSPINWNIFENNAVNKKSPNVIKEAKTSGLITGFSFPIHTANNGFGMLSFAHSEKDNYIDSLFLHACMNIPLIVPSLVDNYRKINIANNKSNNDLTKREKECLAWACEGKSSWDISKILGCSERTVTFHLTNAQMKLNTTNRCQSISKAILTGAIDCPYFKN
How it was run: (§1)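 LuxR reporter in V. fischeri ESI 114 (Δ-LuxI), compounds screened at 10 μM in triplicate. For inhibition, cells challenged with 2 μM OHHL. Agonism normalized to native ligand at 100 μM. Negative controls with no ligand subtracted as background.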

[7] = tested on: Escherichia coli DH5[alpha]; test: Antagonist activity at Escherichia coli DH5alpha (pJN105L + pSC11) LasR assessed as inhibition of N-(3-oxo)-dodecanoyl HL-induced quorum sensing activation at 10 uM relative to untreated control
[8] = biological target: T3, Transcriptional activator protein LuxR (Aliivibrio fischeri); test: Antagonist activity at Vibrio fischeri ESI 114 (delta-LuxI) LuxR assessed as inhibition of OHHL-induced quorum sensing activation at 10 uM relative to untreated control; how it was run: as §1

Row | inhibition [2] [%] | inhibition [3] [%] | Activity [4] [%] | Activity [5] [%] | Activity [6] [%] | inhibition [8] [%] | Compound | Activity [1] [%] | inhibition [7] [%]
1 | 9 | -10 | 0 | 0 | 1 |  | CCCCCCCCCC(=O)CC(=O)NCc1ccc(OC)c(OC)c1 | 1 | 13
2 | -1 |  |  | 0 | 3 | 18 | COc1ccc(CC(=O)NC2CCCC2)cc1 | 6 | 24
3 | 23 | -4 | 0 | 0 | 4 | 24 | CCCCCCCCCC(=O)CC(=O)N[C@@H](C)C(=O)OC | 2 | -4
4 | 0 |  | -2 | 0 | 3 | 2 | CCCCCCCCCC(=O)CC(=O)Nc1cc(-c2ccc(Cl)cc2)nn1C | 0 | 0
5 | -10 |  |  | 2 | 4 | 25 | O=C(CCCc1c[nH]c2ccccc12)NC1CCCC1 | 0 | 20
6 | 5 |  | -1 | 0 | 5 |  | CCCCCCCCCC(=O)CC(=O)NCc1c(F)cccc1F | 1 | 13
7 | 11 | -3 | 2 | 12 | 8 |  | CCCCCCCCCC(=O)CC(=O)NCC(=O)OCC | 51 | 
8 | 13 |  | 0 | 0 | 1 |  | CCCCCCCCCC(=O)CC(=O)NCc1ccc(F)cc1 | 0 | 13
9 | 29 |  | 1 | 1 | 2 | 12 | CCCCCCCCCC(=O)CC(=O)Nc1ccccc1 | 3 | 54
10 | -6 |  |  | 0 | 0 | 40 | CCOC(=O)CNC(=O)CCc1ccc(OC)cc1 | 0 | 36
11 | -10 |  |  | 0 | 0 | 15 | CCOC(=O)CNC(=O)Cc1ccccc1 | 0 | 38
12 | 8 | -6 | -1 | 0 | 6 |  | CCCCCCCCCC(=O)CC(=O)NCCC(c1ccccc1)c1ccccc1 | 0 | 17
13 | 12 |  |  | 0 | 0 | 1 | O=C(Cc1ccc(Br)cc1)Nc1ccccc1 | 3 | 20
14 |  |  |  | 0 | 0 | 19 | CCOC(=O)CNC(=O)Cc1cccc([N+](=O)[O-])c1 | 93 | 41
15 |  |  |  | 1 | 5 | 17 | O=C(Cc1ccc(-c2ccccc2)cc1)NC1CCCC1 | 0 | 4
16 | 5 |  |  | 0 | 7 | 2 | CCCCCCCCCC(=O)Nc1ccccc1 | 3 | 20

Row | inhibition [2] [%] | inhibition [3] [%] | Activity [4] [%] | Activity [5] [%] | Activity [6] [%] | inhibition [8] [%] | Compound | Activity [1] [%] | inhibition [7] [%]
17 | 5 | -4 | 0 | 0 | 1 | 7 | CCCCCCCCCC(=O)CC(=O)NCCc1ccccc1 | 0 | -4
18 | 26 | 1 | -1 | 0 | 4 | -4 | CCCCCCCCCC(=O)CC(=O)NCc1ccco1 | 0 | 0
19 |  |  |  | 0 | 0 | 89 | CCOC(=O)CNC(=O)CCc1cccc(I)c1 | 0 | 38
20 |  |  |  | 0 | 0 | 14 | CCOC(=O)CNC(=O)Cc1ccc(Br)cc1 | 0 | 33
21 | 16 | -10 | -1 | 0 | 3 |  | CCCCCCCCCC(=O)CC(=O)NCc1cc(F)cc(F)c1 | 0 | 22
22 | 17 | -6 | 0 | 0 | 2 | 44 | CCCCCCCCCC(=O)CC(=O)NCc1cccc([N+](=O)[O-])c1 | 0 | 41
23 | 1 |  |  | 0 | 0 | 19 | O=C(Cc1ccccc1)NC1CCCC1 | 0 | 11
24 |  |  |  | 0 | 0 | 43 | CCOC(=O)CNC(=O)Cc1ccc(SC(F)(F)F)cc1 | 0 | 33
25 | 38 | -8 | 0 | 1 | 2 | 15 | CCCCCCCCCC(=O)CC(=O)NCc1ccc(OC)cc1 | 73 | 
26 | -5 |  |  | 0 | 0 | 14 | CCOC(=O)CNC(=O)CCc1ccc(Cl)cc1 | 0 | 38
27 |  |  |  | 0 | 0 | 35 | O=C(Cc1ccc(Br)cc1)NC1CCCC1 | 0 | 11
28 | 0 |  |  | 1 | 0 | 0 | O=C(Cc1cccc([N+](=O)[O-])c1)Nc1ccccc1 | 0 | 12
29 | 13 |  | -1 | 0 | 2 |  | CCCCCCCCCC(=O)CC(=O)NCc1ccccc1F | 0 | 38
30 | -5 |  |  | 0 | 33 | 62 | O=C(Cc1cccc([N+](=O)[O-])c1)NC1CCCC1 | 0 | 29
31 | -7 |  | -1 | 4 | 3 | 35 | CCCCCCCCCC(=O)CC(=O)NCCC1=CCCCC1 | 0 | 10

Row | Compound | inhibition [2] [%] | inhibition [3] [%] | Activity [4] [%] | Activity [5] [%] | Activity [6] [%] | inhibition [8] [%] | Activity [1] [%] | inhibition [7] [%]
32 | CCCCCCCCCC(=O)CC(=O)NC1CCCC1 | -1 | -3 | -1 | 54 | 4 | 89 | 84 | 
